From publication PMC4390023 (The British journal of nutrition, 2013)
Entries after “also recorded” stand apart in the source; their conditions may differ. Each block holds one compound with its values, some of them ahead of it.

Assays:
[1] = test system: RARα; conditions: cited from earlier work
[2] = test system: RARβ; conditions: cited from earlier work
[3] = test system: RARγ; conditions: cited from earlier work
[4] = Study 1 growth assay; assay type: in vivo, rat; conditions: for Bioactivity compared with retinol: from body weights and area-under-the-response curves, equimolar 50 nmol/d; for Area-under-the growth curve, difference from control / Bioactivity from area-under-the growth curve, % of retinol / Bioactivity from final body weight, % of retinol / Final body weight / Area-under-the growth curve: rats, 50 nmol/d for 5 weeks; for Bioactivity from area-under-the growth curve, % of retinol: control subtracted, relative to retinol group; for Bioactivity from final body weight, % of retinol: difference from control relative to retinol group; for Final body weight / Area-under-the growth curve: mean, n 10; for Area-under-the growth curve: trapezoidal
How it was run: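 Weanling (21-d) male Sprague Dawley rats (n 40) were fed a vitamin A-deficient diet and weighed daily. At week 9 they were split into four weight-matched groups (n 10) and given 50 nmol/d oral retinoid acetate in 100 µl cottonseed oil, or vehicle alone. Rats were killed 5 weeks after dosing began. Body-weight AUC was by trapezoidal approximation, and bioactivity from ending weights versus the retinol group. ANOVA; means (SD).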

[5] = Study 1 tissue and serum ROH, αR and DR by HPLC; assay type: in vivo, rat; conditions: for Lung ROH concentration / Spleen ROH concentration: rats, 50 nmol/d oral, 5 weeks, mean, n 10
[6] = cited from earlier work; for Estimates of bioactivity in rats, that of ROH: ref estimates of the 1950's
[7] = rats maintained on DR; cited from earlier work
[8] = test system: retinol transporter; conditions: cited from earlier work
[9] = high doses given to dams; not to the extent of retinoic acid alone; cited from earlier work
[10] = Study 2 interaction study: graded αR with 70 nmol ROH/d, serum and liver; assay type: in vivo, rat; conditions: for Liver αR / Total dose liver retention: 3 weeks
How it was run: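 Each received oral daily 70 nmol reference retinoid plus 0, 17.5, 35 or 70 nmol test retinoid (as acetate) in 100 µl cottonseed oil. Rats were killed after 3 weeks. Serum and saponified liver were run on isocratic C18 HPLC-UV in acetonitrile:water 87.5:12.5 with 10 mM ammonium acetate. ANOVA; means (SD).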

[11] = Study 3 toxicity study: serum chemistry panel and liver histology; assay type: in vivo, rat; conditions: 3.5 µmol/d for 21 d; for Hepatotoxicity: rats killed 1, 8 and 15 d after the last dose
[12] = Study 3 retinol and α-retinol in liver, kidney and serum after the final dose; assay type: in vivo, rat; conditions: for Liver αR: 3.5 µmol/day for 21 days, n 5
[13] = test system: apo-RBP; conditions: cited from earlier work
[14] = in vitro and in vivo models; cited from earlier work
[15] = given intraperitoneally; cited from earlier work

SMILES: CC1=C(/C=C/C(C)=C/C=C/C(C)=C/C(=O)O)C(C)(C)CC=C1 [3,4-Didehydroretinoic acid]
Affinity for RARα [1]: same affinity as retinoic acid
Affinity for RARβ [2]: same affinity as retinoic acid
Affinity for RARγ [3]: same affinity as retinoic acid

Lung ROH concentration [5]: not detected
Spleen ROH concentration [5]: not detected
Serum DR in DR-dosed rats, times less than serum ROH in ROH-dosed rats ([5]; study 1): 2.6 times
SMILES: CC1=C(/C=C/C(C)=C/C=C/C(C)=C/CO)C(C)(C)CC=C1 [3,4-Didehydroretinol, 3,4-didehydroretinol]
Bioactivity compared with retinol [4]: 120–130%
Area-under-the growth curve, difference from control [4]: 1000
Bioactivity from area-under-the growth curve, % of retinol [4]: 127%
Bioactivity from final body weight, % of retinol [4]: 119%
Final body weight [4]: 560 g
Area-under-the growth curve [4]: 1867 g·days
Biological activity compared with ROH [6]: 40%
Estimates of bioactivity in rats, that of ROH [6]: 40%
Retina integrity [7]: normal retina integrity
Rate of carriage by the retinol transporter from the intestine [8]: at the same rate as ROH

SMILES: CC(=O)OC/C=C(C)/C=C/C=C(C)/C=C/C1=C(C)C=CCC1(C)C [3,4-didehydroretinyl acetate]
Terata in fetuses [9]: caused terata in fetuses

Kidney ROH relative to liver ROH ([5]; study 1): 7 times
Liver reserves, times less than deficiency cut-off (<70 nmol ROH/g liver) ([5]; study 1, ROH group): 14 times
SMILES: CC1=C(/C=C/C(C)=C/C=C/C(C)=C/CO)C(C)(C)CCC1 [Retinol, retinol, reference compound]
Area-under-the growth curve, difference from control [4]: 787
Bioactivity from area-under-the growth curve, % of retinol [4]: 100%
Bioactivity from final body weight, % of retinol [4]: 100%
Final body weight [4]: 546 g
Area-under-the growth curve [4]: 1654 g·days

SMILES: CC(=O)OC/C=C(C)/C=C/C=C(C)/C=C/C1=C(C)CCCC1(C)C [retinyl acetate, reference compound]
Terata in fetuses [9]: caused terata in fetuses

SMILES: CC1=CCCC(C)(C)C1/C=C/C(C)=C/C=C/C(C)=C/CO (stereo not drawn) [α-Retinol, α-retinol]
Growth rate relative to ROH ([4]; classic growth assay, 50 nmol/d): about 50%
Bioactivity compared with retinol [4]: 40–50%
Area-under-the growth curve, difference from control [4]: 298
Final body weight [4]: 508 g
Area-under-the growth curve [4]: 1165 g·days
Lung ROH concentration [5]: not detected
Spleen ROH concentration [5]: not detected
Cumulative αR doses recovered in the liver ([5]; study 1, ROH not made available): 0.3%
Serum ROH concentration ([5]; study 1, rats fed 50 nmol/d): ≤ 0.10 µmol/L
Liver αR ([10]; 17.5 nmol αR/d + 70 nmol ROH/d): 262 (SD 34) nmol/liver
Total dose liver retention ([10]; 17.5 nmol αR/d + 70 nmol ROH/d): 71.3%
Liver αR ([10]; 35 nmol αR/d + 70 nmol ROH/d): 449 (SD 23) nmol/liver
Total dose liver retention ([10]; 35 nmol αR/d + 70 nmol ROH/d): 61.1%
Liver αR ([10]; 70 nmol αR/d + 70 nmol ROH/d): 893 (SD 138) nmol/liver
Total dose liver retention ([10]; 70 nmol αR/d + 70 nmol ROH/d): 60.7%
Serum αR ([10]; study 2, 17.5-70 nmol αR/d + 70 nmol ROH/d): undetectable
Cumulative αR doses recovered in the liver ([10]; study 2, with 70 nmol ROH/d): 61–71%
Toxicity compared with control rats [11]: No toxicity was evident
Hepatotoxicity [11]: no hepatotoxicity occurred
Stellate cell hypertrophy ([11]; liver sections, hematoxylin and eosin): No stellate cell hypertrophy was detected
α-Retinyl esters circulating in the blood, share of total retinol ([12]; at αR concentrations >1.7 µmol/g liver): > 10%
Activity relative to retinol (ROH), growth-promoting activity in rats [6]: 2.1%
Bioactivity [6]: 2.6%
Biopotency versus US Pharmacopeia Vitamin A Reference Standard ([6]; rat growth and liver storage bioassays): approximately 2%
Estimates of bioactivity in rats, that of ROH [6]: 2%
Biopotency of all-trans-retinyl acetate ([6]; ref previous reports): 2%
Binding in vitro with apo-RBP [13]: failed to bind
Induction of signs of hypervitaminosis A [14]: very effective at inducing signs of hypervitaminosis A

Liver αR ([12]; day 1 after final dose): 2300 nmol/g
Liver αR ([12]; day 8 after final dose): 1750 nmol/g
Liver αR ([12]; day 15 after final dose): 1770 nmol/g
SMILES: CC(=O)OC/C=C(C)/C=C/C=C(C)/C=C/C1C(C)=CCCC1(C)C (stereo not drawn) [α-retinyl acetate]
Hepatotoxicity [11]: No hepatic toxicity was observed; also recorded: No hepatotoxicity was noted
Growth of hamsters [15]: sustains growth of hamsters
